Among the data in ChEMBL document CHEMBL1250500, “E-2-[3-(3,4-dichlorophenyl)-1-oxo-2-propenyl]-3-methylquinoxaline-1,4-dioxide: a lead antitubercular agent which alters mitochondrial respiration in rat liver” (Eur J Med Chem, 2010) are IC50, IC90 and Activity values, retold here.

The source made the active and inactive calls. The calls are words filed in the database; no cut-off is given here.

In the first test the test system is Mycobacterium tuberculosis. The test can be described thus: Antitubercular activity against Mycobacterium tuberculosis H37Rv ATCC 27294 by microplate alamar blue assay. In kind it is functional, organism-based. The procedure, abridged:
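Broth microdilution in BACTEC 12B medium, with Alamar Blue read-out.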
For the compound `Cc1c(C(=O)/C=C/c2ccc(F)cc2)[n+]([O-])c2ccccc2[n+]1[O-]`, 5.83 µM corresponded to half-maximal inhibition (IC50) and it took 10.7 µM to reach the 90% level (IC90).

`Cc1c(C(=O)/C=C/c2ccccc2)[n+]([O-])c2ccccc2[n+]1[O-]` had an IC50 of 3.88 µM and an IC90 of 6.12 µM.

In turn, `Cc1c(C(=O)/C=C/c2ccc(Br)cc2)[n+]([O-])c2ccccc2[n+]1[O-]` gave an IC50 of 3.71 µM and an IC90 greater than 250 µM.

Compound `Cc1c(C(=O)/C=C/c2ccc([N+](=O)[O-])cc2)[n+]([O-])c2ccccc2[n+]1[O-]` returned an IC50 greater than 250 µM and an IC90 greater than 250 µM.

In turn, `Cc1c(C(=O)/C=C/c2ccc(Cl)c(Cl)c2)[n+]([O-])c2ccccc2[n+]1[O-]` had an IC50 of 1.03 µM and an IC90 of 1.53 µM.

`Cc1c(C(=O)/C=C/c2ccc(Cl)cc2)[n+]([O-])c2ccccc2[n+]1[O-]` had an IC50 of 2.64 µM and an IC90 of 4.12 µM.

`COc1cc(/C=C/C(=O)c2c(C)[n+]([O-])c3ccccc3[n+]2[O-])cc(OC)c1OC` yielded an IC50 of 6.88 µM and an IC90 of 11.9 µM.

Compound `COc1ccc(/C=C/C(=O)c2c(C)[n+]([O-])c3ccccc3[n+]2[O-])cc1OC` came in with a half-maximal inhibitory concentration (IC50) of 9.15 µM and an IC90 of 17.2 µM.

On to `COc1ccc(/C=C/C(=O)c2c(C)[n+]([O-])c3ccccc3[n+]2[O-])cc1`, for which the IC50 worked out at 23.1 µM and the IC90 was 40.2 µM.

As to `Cc1ccc(/C=C/C(=O)c2c(C)[n+]([O-])c3ccccc3[n+]2[O-])cc1`, the IC50 worked out at 5.58 µM and the IC90 was determined as 9.44 µM.

`CC(=O)c1c(C)[n+]([O-])c2ccccc2[n+]1[O-]` [MEQUINDOX]: the IC50 came out at 6.83 µM and the IC90 stood at 7.89 µM.

For `Cc1c(C(=O)/C=C/c2cccc([N+](=O)[O-])c2)[n+]([O-])c2ccccc2[n+]1[O-]`, the IC50 was determined as 2.18 µM and the IC90 amounted to 2.39 µM.

`Cc1c(C(=O)/C=C/c2ccc3c(c2)OCO3)[n+]([O-])c2ccccc2[n+]1[O-]` came in with an IC50 of 19.7 µM and an IC90 of 35.8 µM.

For another test, the species on record is Rattus norvegicus. The test can be described thus: Induction of rat liver mitochondria respiration assessed as consumption of oxygen by polarography. In kind it is functional. The procedure, abridged:
(§1)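 Liver mitochondria isolated from a rat anesthetized with isoflurane and decapitated. Oxygen consumption measured polarographically. Compounds tested at 1, 5 and 10 μM, added in 4 μL DMSO. A DMSO-only (4 μL) solvent control was run alongside.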
On to `Cc1c(C(=O)/C=C/c2ccc(Cl)c(Cl)c2)[n+]([O-])c2ccccc2[n+]1[O-]`, for which the Activity entry was “Dose-dependent effect”.

The species named for another test is Rattus norvegicus. The test can be described thus: Induction of rat liver mitochondria respiration assessed as consumption of oxygen at 1 to 10 uM by polarography. In kind it is functional. The procedure, abridged: as §1
`CC(=O)c1c(C)[n+]([O-])c2ccccc2[n+]1[O-]` [MEQUINDOX]: the outcome was inactive.
